Results from ChEMBL document CHEMBL1147085, “Metabolism and pharmacokinetics of a novel Src kinase inhibitor TG100435 ([7-(2,6-dichloro-phenyl)-5-methyl-benzo[1,2,4]triazin-3-yl]-[4-(2-pyrrolidin-1-yl-ethoxy)-phenyl]-amine) and its active N-oxide metabolite TG100855 …” (Drug Metab Dispos, 2007).

How the values were obtained:
[1] = AUC (0 to infinity) in BALB/c mouse at 5 mg/kg, iv; type: ADME, organism-based; set-up: time infinity, dose 5 mg/kg, route intravenous; settings: plasma
Method in brief: (§1)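 Male BALB/c mice (~25 g); fasted overnight for single p.o. dosing, not fasted for i.v. or i.p. dosing. Composite blood sampling, n=3 per time point: 5, 15, 30 min, 1, 3, 6, 24, 48 hr after i.v. dose; 0.5, 1, 3, 5, 8, 24, 30, 48 hr after p.o. or i.p. dose. Heparinized plasma, both parent and N-oxide measured by LC/MS/MS (MRM 494.2/98.1 and 510.2/98.1); non-compartmental analysis, AUC by linear trapezoidal rule.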

[2] = AUC (0 to infinity) in Sprague-Dawley rat at 5 mg/kg, iv; type: ADME, organism-based; set-up: time infinity, dose 5 mg/kg, route intravenous; settings: plasma
[3] = Drug level in BALB/c mouse plasma at 5 mg/kg, iv; type: ADME, organism-based; set-up: dose 5 mg/kg, route intravenous; method in brief: as §1
[4] = Drug level in Sprague-Dawley rat plasma at 5 mg/kg, iv; type: ADME, organism-based; set-up: dose 5 mg/kg, route intravenous
[5] = Half life in BALB/c mouse at 5 mg/kg, iv; type: ADME, organism-based; set-up: dose 5 mg/kg, route intravenous; settings: in vivo; method in brief: as §1
[6] = Half life in Sprague-Dawley rat at 5 mg/kg, iv; type: ADME, organism-based; set-up: dose 5 mg/kg, route intravenous; settings: in vivo
[7] = Volume of distribution in BALB/c mouse at 5 mg/kg, iv; type: ADME, organism-based; set-up: dose 5 mg/kg, route intravenous; settings: in vivo
[8] = Volume of distribution in Sprague-Dawley rat at 5 mg/kg, iv; type: ADME, organism-based; set-up: dose 5 mg/kg, route intravenous; settings: in vivo
[9] = Clearance in BALB/c mouse at 5 mg/kg, iv; type: ADME, organism-based; set-up: dose 5 mg/kg, route intravenous; settings: in vivo; method in brief: as §1
[10] = Clearance in Sprague-Dawley rat at 5 mg/kg, iv; type: ADME, organism-based; set-up: dose 5 mg/kg, route intravenous; settings: in vivo
[11] = Cmax in BALB/c mouse at 25 mg/kg, po; type: ADME, organism-based; set-up: dose 25 mg/kg, route oral; settings: in vivo; method in brief: as §1
[12] = Half life in Beagle dog at 5 mg/kg, iv; type: ADME, organism-based, Canis lupus familiaris; set-up: dose 5 mg/kg, route intravenous; settings: in vivo
[13] = AUC (0 to infinity) in Beagle dog at 5 mg/kg, iv; type: ADME, organism-based, Canis lupus familiaris; set-up: time infinity, dose 5 mg/kg, route intravenous; settings: plasma
[14] = Volume of distribution in Beagle dog at 5 mg/kg, iv; type: ADME, organism-based, Canis lupus familiaris; set-up: dose 5 mg/kg, route intravenous; settings: in vivo
[15] = Clearance in Beagle dog at 5 mg/kg, iv; type: ADME, organism-based, Canis lupus familiaris; set-up: dose 5 mg/kg, route intravenous; settings: in vivo
[16] = Cmax in Beagle dog at 25 mg/kg, po; type: ADME, organism-based, Canis lupus familiaris; set-up: dose 25 mg/kg, route oral; settings: in vivo
[17] = AUC (0 to infinity) in Beagle dog at 25 mg/kg, po; type: ADME, organism-based, Canis lupus familiaris; set-up: time infinity, dose 25 mg/kg, route oral; settings: plasma
[18] = AUC (0 to last) in Beagle dog at 25 mg/kg, po; type: ADME, organism-based, Canis lupus familiaris; set-up: dose 25 mg/kg, route oral, time 0 - last; settings: plasma
[19] = Bioavailability in Beagle dog at 25 mg/kg, po; type: ADME, organism-based, Canis lupus familiaris; settings: in vivo
Canis familiaris = experiment: Bioavailability in Beagle dog assessed as AUC of ([7-(2,6-Dichloro-phenyl)-5-methyl-benzo[1,2,4]triazin-3-yl]-{4-[2-(1-pyrrolidin-1-yl-ethoxy)-phenyl]-amine) at 25 mg/kg, po; type: ADME, organism-based, Canis lupus familiaris; settings: in vivo
[20] = AUC (0 to infinity) in BALB/c mouse at 40 mg/kg, po; type: ADME, organism-based; set-up: time infinity, dose 40 mg/kg, route oral; settings: plasma; method in brief: as §1
[21] = AUC (0 to infinity) in Sprague-Dawley rat at 30 mg/kg, po; type: ADME, organism-based; set-up: time infinity, dose 30 mg/kg, route oral; settings: plasma
[22] = Tmax in Sprague-Dawley rat at 25 mg/kg, po; type: ADME, organism-based; set-up: dose 25 mg/kg, route oral; settings: in vivo
[23] = AUC (0 to infinity) in BALB/c mouse at 25 mg/kg, po; type: ADME, organism-based; set-up: time infinity, dose 25 mg/kg, route oral; settings: plasma; method in brief: as §1
[24] = AUC (0 to infinity) in Sprague-Dawley rat at 25 mg/kg, po; type: ADME, organism-based; set-up: time infinity, dose 25 mg/kg, route oral; settings: plasma
[25] = AUC (0 to last) in BALB/c mouse at 25 mg/kg, po; type: ADME, organism-based; set-up: time 0 - last, dose 25 mg/kg, route oral; settings: plasma; method in brief: as §1
[26] = AUC (0 to last) in Sprague-Dawley rat at 25 mg/kg, po; type: ADME, organism-based; set-up: time 0 - last, dose 25 mg/kg, route oral; settings: plasma
[27] = Bioavailability in Sprague-Dawley rat at 25 mg/kg, po; type: ADME, organism-based; settings: in vivo
[28] = Drug level in Beagle dog plasma at 5 mg/kg, iv; type: ADME, organism-based, Canis lupus familiaris; set-up: dose 5 mg/kg, route intravenous

What does the source list for Cc1cc(-c2c(Cl)cccc2Cl)cc2nnc(Nc3ccc(OCCN4CCCC4)cc3)nc12?
AUC(0-inf) [1]: 4140 ng·h/mL; AUC(0-inf) [2]: 7030 ng·h/mL; C0 [3]: 873 ng/mL; C0 [4]: 1650 ng/mL; half-life [5]: 5.4 h; half-life [6]: 8.9 h; Vd [7]: 9.4 L/kg; Vd [8]: 9.4 L/kg; clearance [9]: 20.1 mL/min/kg; clearance [10]: 12.7 mL/min/kg; Cmax [11]: 618 ng/mL; half-life [12]: 15.1 h; AUC(0-inf) [13]: 5800 ng·h/mL; Vd [14]: 18.7 L/kg; clearance [15]: 14.5 mL/min/kg; Cmax [16]: 102 ng/mL; AUC(0-inf) [17]: 3110 ng·h/mL; AUC(0-t) [18]: 2540 ng·h/mL; bioavailability [19]: 10.7%; AUC (Canis familiaris): 6470 ng·h/mL; AUC(0-inf) [20]: 35100 ng·h/mL; AUC(0-inf) [21]: 8120 ng·h/mL; Tmax [22]: 8 h; AUC(0-inf) [23]: 15300 ng·h/mL; AUC(0-inf) [24]: 8010 ng·h/mL; AUC(0-t) [25]: 15000 ng·h/mL; AUC(0-t) [26]: 7980 ng·h/mL; bioavailability [27]: 23%; C0 [28]: 1660 ng/mL
